Assay outcomes from PubChem.
MrgX1 PAM: human MrgX1 positive allosteric modulation, primary screen. B-score at 10 µM. AID 588675. 310,000 tested, 0.63% active. MrgX1-HEK293, Fluo-4 calcium flux, FDSS; active compounds read high;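 active = plate-corrected calcium response at least 3 library SD above typical, normal starting fluorescence, not activating the receptor alone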;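 note: compound read alongside a low EC10 to EC30 dose of BAM8-22 agonist; peak minus trough fluorescence over baseline measured at the second addition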
Target sequence (Q96LB2 whole entry, looked up): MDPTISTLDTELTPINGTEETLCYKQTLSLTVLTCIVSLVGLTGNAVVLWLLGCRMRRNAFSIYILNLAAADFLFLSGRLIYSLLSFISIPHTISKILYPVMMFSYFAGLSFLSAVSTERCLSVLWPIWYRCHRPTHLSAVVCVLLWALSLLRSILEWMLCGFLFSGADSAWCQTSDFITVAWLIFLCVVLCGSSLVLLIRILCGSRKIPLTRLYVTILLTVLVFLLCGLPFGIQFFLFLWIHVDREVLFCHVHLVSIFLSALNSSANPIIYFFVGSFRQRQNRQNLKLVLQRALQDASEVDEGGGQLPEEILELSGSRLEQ
MrgX1 antagonist: blocks BAM8-22 activation of human MrgX1 receptor; MRGX1-HEK293 calcium flux, Fluo-4, BAM8-22 antagonism; active compounds read low; 310,000 tested, 1.3% active; B-score at 10 µM; Q96LB2;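 active = calcium-response B-score plate-corrected more than 3 library SD below zero, starting fluorescence within 5 deviations, no agonist response on first addition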;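 note: peak minus trough fluorescence over baseline after final BAM8-22 challenge near maximal dose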
RGS4 inh: human RGS4 inhibition | P49798 | HEK293 M3R/RGS4 inducible, Fluo-4 calcium flux; active compounds read high; triggered by carbachol at its EC20 | B-score at 10 µM | 310,000 tested, 0.45% active | AID 463165;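 active = B-score, a plate-corrected calcium signal, over three deviations above library mean, with baseline fluorescence within five deviations of library mean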;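 note: RGS4 expression induced by doxycycline in cells with stable M3 receptor; B-score is computed from the integrated fluorescence ratio over baseline after carbachol; higher B-score means a larger calcium signal and so more RGS4 inhibition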
Target sequence (P49798 whole entry, looked up): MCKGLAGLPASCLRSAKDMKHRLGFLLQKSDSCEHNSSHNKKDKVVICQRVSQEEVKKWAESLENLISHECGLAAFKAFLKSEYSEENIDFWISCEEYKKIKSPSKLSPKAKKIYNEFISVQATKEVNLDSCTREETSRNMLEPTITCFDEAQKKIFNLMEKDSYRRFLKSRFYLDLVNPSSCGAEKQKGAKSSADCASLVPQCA
RGS4 pot: RGS4 potentiation or activation | B-score at 10 µM | HEK293 M3R/inducible RGS4, carbachol calcium flux Fluo4; active compounds read low | 310,000 tested, 0.92% active;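 active = B-score of the integrated calcium signal more than 4 SD below the library mean, with starting fluorescence not abnormally high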;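 note: negative B-score means reduced calcium response which marks RGS4 activation or potentiation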
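Reagent: ECmax carbachol challenge; Test system: M3R-expressing HEK293 line, RGS4 induced by doxycycline; Schedule: overnight RGS4 induction, 30 min dye load 37 °C, 20 min compound RT; Detection: calcium dye Fluo4 fluorescence; Read-out: Agonist-evoked peak-minus-minimum fluorescence over baseline, integrated ratio, B score.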
MrgX1 agonist: activates human MrgX1 receptor signaling | Q96LB2 | MrgX1-HEK293 cells, Fluo-4 calcium fluorescence, agonist mode; active compounds read high | B-score at 10 µM | 310,000 tested, 0.44% active | AID 588627;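 active = calcium response B-score plate-corrected fluorescence ratio at least 3 library SD, with starting fluorescence B-score inside 5 SD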
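Assay system: MrgX1-expressing HEK293 cells / Amount: fifteen thousand cells per well / Doses: test compound in the initial addition of three / Timing: cells plated overnight, dye loaded 0.5 h 37 °C, 0.5 h room temperature / Technique: kinetic calcium dye fluorescence, Fluo-4 NW / Control set: positive and negative controls per plate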
MrgX1 PAM conf: confirmation of human MrgX1 receptor positive allosteric modulators. shares compounds with MrgX1 PAM. MrgX1-HEK293, Fluo-4 calcium fluorescence, FDSS. activation (ratio percentage), % at 10 µM. 1,200 tested, 13% active. AID 602413;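 active = ratio at least 3 SD above the weak peptide control, stable starting fluorescence, no direct agonism earlier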;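 note: compound followed by low BAM8-22 agonist challenge near EC20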
MrgX1 ant reconf: confirmation of human MrgX1 receptor antagonists | MrgX1-HEK293, BAM8-22 calcium flux, Fluo-4; active compounds read low | shares compounds with MrgX1 antagonist | 2,300 tested, 19% active | remaining BAM8-22 calcium response % of control (active compounds read low), % at 10 µM;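 active = remaining agonist calcium response no higher than 100% minus 3 SD of agonist-only control wells, with starting fluorescence near control levels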;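 note: agonist BAM8-22 given at a near maximal EC90 to ECmax level; peak minus minimum fluorescence divided by baseline after agonist addition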
HEK293 Ca flux: counter-screen for MrgX1 antagonists: effect in parental HEK293 cells; fluorescence ratio F(max-min)/F0 at 10 µM; shares compounds with MrgX1 antagonist; 4,000 tested, 2% active; Fluo-4 calcium fluorescence, FDSS; AID 624111;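 active = duplicate-averaged calcium fluorescence ratio at least three times the standard deviation of buffer wells, a nonspecific response in parental cells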
HEK293 Ca counter: MrgX1 allosteric activator counter-screen hit in parental HEK293 cells. AID 624114. fluorescence ratio F(max-min)/F0 at 10 µM. 4,000 tested, 0.4% active. shares compounds with MrgX1 antagonist. parental HEK293 calcium flux, Fluo-4 fluorescence ratio; active compounds read high;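 active = calcium fluorescence ratio, averaged over duplicates, at least 3 SD of the buffer-well ratio, meaning a nonspecific response in receptor-free cells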;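 note: untransfected parental HEK293 lacking MrgX1 used as counterscreen for MrgX1 allosteric activators; fluorescence change taken during the second addition on a kinetic imager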
HEK293 Ca cntr2: counter-screen for MrgX1 activators: effect in parental HEK293 cells; shares compounds with MrgX1 antagonist; Fluo-4 calcium fluorescence (FDSS); active compounds read high; fluorescence ratio F(max-min)/F0 at 10 µM; 4,000 tested, 8.7% active;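 active = calcium fluorescence ratio at least three times the spread of buffer wells, meaning a non-specific response in parental cells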
A number is an active result; 0 = inactive; - = not tested or not shown; ! = a repeat was not active. In the library only some 3.5% were active in any assay of this set; here they are far more common.

SMILES	MrgX1 PAM	MrgX1 antagonist	RGS4 inh	RGS4 pot	MrgX1 agonist	MrgX1 ant reconf	HEK293 Ca flux	HEK293 Ca counter	HEK293 Ca cntr2	others
Cc1ccc(C(O)(c2ccc(C)c(C)c2)C2CN3CCC2CC3)cc1C (stereo unspecified)	0	0	0	0	0	-	-	-	-
NC(CC(=O)O)C1CCCCC1 (stereo unspecified)	0	-7	0	0	0	0	0	0	0
COc1ccc(-n2c(O)c(C=NCc3ccc4c(c3)OCO4)c(=O)[nH]c2=O)cc1	0	0	0	0	0	-	-	-	-
O=C(N/N=C/C1C(=O)NC(=S)N(c2ccccc2)C1=O)c1cc(Br)c(O)c(Br)c1 (stereo unspecified)	0	0	0	0	0	-	-	-	-
COc1nc(C)nc(NC(=O)NS(=O)(=O)c2ccccc2Cl)n1	0	0	0	0	0	-	-	-	-
CCN1C[C@]2(OC(=O)c3ccccc3NC(C)=O)CCC(OC)C34C5C[C@H]6C(OC)[C@]5(O)[C@](O)(C[C@@H]6OC)C(C[C@@H]32)[C@H]14 (stereo partly specified)	0	0	0	0	0	-	-	-	-
O=C([O-])c1ccc(-[n+]2c(-c3ccccc3)cc(-c3ccccc3)cc2-c2ccccc2)cc1	0	0	0	0	0	-	-	-	-
CC(C)OCCCNC(=O)c1c(N)n(CC2CCCO2)c2nc3ccccc3nc12 (stereo unspecified)	0	0	0	-7.2	0	-	-	-	-
FC(F)(F)c1cccc(-n2nnnc2C2(N3CCOCC3)CCCCC2)c1	0	-5.1	0	0	0	0	0	0	0
CCCCn1c(O)c(C(C)=NCc2cc(OC)cc(OC)c2)c(=O)[nH]c1=O	0	-6.8	0	0	0	0	0	0	0
COc1ccc(C(=O)Oc2cccc3cccnc23)cc1S(=O)(=O)N1CCOCC1	0	-6	0	0	0	0	0	0	0
CCCC1=C(C(=O)OCC)C2(C(=O)Nc3ccccc32)C(C#N)=C(N)O1 (stereo unspecified)	0	-4.6	0	0	0	0	0	0	0
N=C1C(c2ccccc2)=C(O)CN1Cc1ccco1	0	-5.7	0	0	0	0	0	0	0
CCOC(=O)C1=C(N)Oc2c(c(=O)oc3ccccc23)C12C(=O)N(C)c1ccccc12 (stereo unspecified)	8.5	0	0	0	0	-	0	0	0	MrgX1 PAM conf=16%
Clc1ccc2[nH]c3c(c2c1)CCNC3	0	-5.4	0	0	0	0	0	0	0
CCCCCn1c(=O)c(C(=O)NCc2ccc(Cl)cc2)c(O)c2ccccc21	8.8	0	0	0	0	-	0	49	0	MrgX1 PAM conf=0
COc1cccc(-n2c(/C=C/c3ccc(O)c(O)c3)nc3ccccc3c2=O)c1	0	-5.7	0	0	0	0	0	0	0
CSc1ccc(C(=O)C2CCCN(Cc3cc4ccccc4[nH]3)C2)cc1 (stereo unspecified)	0	-5.1	0	-7.1	0	79%	0	0	0
CCN(CC(=O)Nc1ccc(C#N)c(Cl)c1)CC(=O)NC(C)(C)C	0	0	0	0	0	-	-	-	-
CCOC(=O)[C@@]12C(=O)C(=O)N[C@]1(c1ccccc1)C1OCCCC12 (stereo partly specified)	0	0	0	0	0	-	-	-	-
CCCN1CCCC(C(=O)c2cc(C)c(OC)c(C)c2)C1 (stereo unspecified)	0	0	0	0	0	-	-	-	-
O=C(O)C1CN2CCC1CC2 (stereo unspecified)	0	-8	0	0	0	0	0	0	0
COc1cccc(C2(C#N)CCN(C)CC2)c1	6.5	0	0	0	0	-	0	0	0	MrgX1 PAM conf=0
O=C1NC(=O)C(CCc2ccccn2)(Cc2ccc3c(c2)OCO3)C(=O)N1CCc1ccccc1 (stereo unspecified)	0	-5.2	0	0	0	0	0	0	0
CCN1C[C@]2(CO)CC[C@H](OC)[C@@]34C5C[C@H]6[C@H](OC)C5[C@](O)(C[C@H]6OC)[C@@](O)(C(OC)C23)[C@@H]14 (stereo partly specified)	0	-4.6	0	0	0	0	0	0	0
SMILES	MrgX1 PAM	MrgX1 antagonist	RGS4 inh	RGS4 pot	MrgX1 agonist	MrgX1 ant reconf	HEK293 Ca flux	HEK293 Ca counter	HEK293 Ca cntr2	others
CC(N)Cc1ccccc1Sc1ccc(O)cc1 (stereo unspecified)	0	0	0	0	0	-	-	-	-
COC(=O)C(O)(c1ccc(NC(=S)NC(=O)c2ccc(Cl)cc2Cl)c(C)c1)C(F)(F)F (stereo unspecified)	0	0	0	0	0	-	-	-	-
ClC1C(Cl)C(Cl)C(Cl)C(Cl)C1Cl (stereo unspecified)	0	-6.9!	-	-	0	0	0	0	0
Cc1cccnc1-n1c(C)nc2ccccc2c1=O	0	0	0	0	0	-	-	-	-
COc1cc(N2C(=O)CC(=O)NC2=O)cc(OC)c1OC	0	-5.1	0	0	0	82%	0	0	0
Cc1cccc(-n2c(/C=C/c3ccccn3)nc3ccccc3c2=O)c1	0	0	0	0	0	-	-	-	-
O=c1c2ccccc2nc(-c2ccc(Cl)cc2Cl)n1-c1nccs1	0	0	0	0	0	-	-	-	-
CC(Cc1ccccc1Sc1ccccc1)N(C)C (stereo unspecified)	0	0	0	-9.3	0	-	-	-	-
Cc1cc(C)c(-n2c(O)c(/C=N/N3CCCCC3c3cccnc3)c(=O)[nH]c2=O)c(C)c1 (stereo unspecified)	0	0	0	0	0	-	-	-	-
N/C(=N\N=C\c1ccc(O)cc1O)N[N+](=O)[O-]	0	0	0	0	0	-	-	-	-
C=CCN1C(=O)C2(C(C(=O)OCC)=C(N)Oc3ccccc32)c2c1c1ccccc1oc2=O (stereo unspecified)	24	0	0	0	0	-	0	0	0	MrgX1 PAM conf=33%
COCCOC(=O)c1c(C)oc2ccc(OC(=O)N(C)C)cc12	0	0	0	0	0	-	-	-	-
NS(=O)(=O)c1cccc(N2CCNCC2)c1	0	0	0	0	0	-	-	-	-
Cc1c(C(=O)N2CCC3(CC2)OCCO3)oc2ccc(S(=O)(=O)N3CCOCC3)cc12	0	-4.5	0	0	0	0	0	0	0
CCOC(=O)C(O)(c1ccc(NC(=S)NC(=O)c2ccc(Cl)cc2Cl)c(C)c1)C(F)(F)F (stereo unspecified)	0	-4.7	0	0	0	0	0	0	0
OC(CN1CCOCC1)c1csc2ccccc12 (stereo unspecified)	0	0	0	0	0	-	-	-	-
COC1=CC(=O)O[C@@H](/C=C/c2ccccc2)C1	0	0	-	-	0	-	-	-	-
CS(=O)(=O)c1ccc(C(=O)N2CCC(C(=O)O)(c3ccccc3)CC2)cc1	0	0	0	0	0	-	-	-	-
O=C(CN1CCOCC1)c1ccc2cc[nH]c2c1	0	0	0	0	0	-	-	-	-
COc1cc(CC2(CCc3ccncc3)C(=O)N(C)C(=O)N(C)C2=O)cc(OC)c1OC	0	0	0	0	0	-	-	-	-
C=CCN1CCc2cccc3c2[C@H]1Cc1ccc(O)c(O)c1-3	8.1	0	0	0	0	-	0	0	0	MrgX1 PAM conf=0
